Screening results (PubChem)
Sampled rows, rich in hits. Any-hit rate of the full collection: about 3.5%.
MrgX1 antagonist – human MrgX1 receptor antagonism, primary screen; B-score at 10 µM; MRGX1-HEK293 calcium flux, Fluo-4, BAM8-22 antagonism; stronger effect = lower value; 310,000 compounds, 1.3% hits; AID 588676; Q96LB2;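 active = calcium-response B-score plate-corrected more than 3 library SD below zero, starting fluorescence within 5 deviations, no agonist response on first addition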;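 also: peak minus trough fluorescence over baseline after final BAM8-22 challenge near maximal dose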
Target sequence (Q96LB2 whole entry, looked up): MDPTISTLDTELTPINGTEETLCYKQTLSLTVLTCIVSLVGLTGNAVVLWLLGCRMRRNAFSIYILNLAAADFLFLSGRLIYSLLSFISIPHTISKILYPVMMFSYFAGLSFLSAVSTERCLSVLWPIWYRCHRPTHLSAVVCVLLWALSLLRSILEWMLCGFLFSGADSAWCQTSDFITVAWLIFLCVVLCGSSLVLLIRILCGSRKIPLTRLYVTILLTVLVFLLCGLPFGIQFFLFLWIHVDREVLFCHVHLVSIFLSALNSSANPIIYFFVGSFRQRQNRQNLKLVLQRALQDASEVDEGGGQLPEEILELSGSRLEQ
RGS4 pot – potentiators or activators of RGS4; HEK293 M3R/inducible RGS4, carbachol calcium flux Fluo4; stronger effect = lower value; B-score at 10 µM; 310,000 compounds, 0.92% hits;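 active = B-score of the integrated calcium signal more than 4 SD below the library mean, with starting fluorescence not abnormally high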;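 also: negative B-score means reduced calcium response which marks RGS4 activation or potentiation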
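Material: M3R-expressing HEK293 line, RGS4 induced by doxycycline | Schedule: Overnight RGS4 induction, 30 min dye load 37 °C, 20 min compound RT | Measured by: Fluo4 fluorescence kinetic imaging of calcium | Read-out: Integrated calcium ratio converted to B score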
MrgX1 PAM – allosterically activates human MrgX1 receptor signaling | Q96LB2 | MrgX1-HEK293, Fluo-4 calcium flux, FDSS; stronger effect = higher value | B-score at 10 µM | 310,000 compounds, 0.63% hits | AID 588675;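 active = plate-corrected calcium response at least 3 library SD above typical, normal starting fluorescence, not activating the receptor alone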;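 also: compound read alongside a low EC10 to EC30 dose of BAM8-22 agonist; peak minus trough fluorescence over baseline measured at the second addition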
RGS4 inh – human RGS4 inhibition. HEK293 M3R/RGS4 inducible, Fluo-4 calcium flux; stronger effect = higher value; triggered by carbachol at its EC20. B-score at 10 µM. 310,000 compounds, 0.45% hits. AID 463165;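 active = B-score, a plate-corrected calcium signal, over three deviations above library mean, with baseline fluorescence within five deviations of library mean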;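 also: RGS4 expression induced by doxycycline in cells with stable M3 receptor; B-score is computed from the integrated fluorescence ratio over baseline after carbachol; higher B-score means a larger calcium signal and so more RGS4 inhibition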
Target sequence (P49798 whole entry, looked up): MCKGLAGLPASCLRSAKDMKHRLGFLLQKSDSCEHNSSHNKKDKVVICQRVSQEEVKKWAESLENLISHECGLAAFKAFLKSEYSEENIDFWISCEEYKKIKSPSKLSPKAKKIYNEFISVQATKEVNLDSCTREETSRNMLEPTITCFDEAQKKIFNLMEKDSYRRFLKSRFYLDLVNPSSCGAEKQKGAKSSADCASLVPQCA
MrgX1 agonist – human MrgX1 receptor agonism, primary screen | B-score at 10 µM | Q96LB2 | MrgX1-HEK293 cells, Fluo-4 calcium fluorescence, agonist mode; stronger effect = higher value | 310,000 compounds, 0.44% hits;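 active = calcium response B-score plate-corrected fluorescence ratio at least 3 library SD, with starting fluorescence B-score inside 5 SD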
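times = overnight plating, then 30 min 37 °C plus 30 min room-temperature dye loading | assay system = stable human MrgX1 HEK293 cell line | input = fifteen thousand cells per well | signal = kinetic calcium dye fluorescence, Fluo-4 NW | dosing = compound delivered in addition one of three | read-out = B-scored fluorescence response ratio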
* = called active by the depositor.

What do the screens show for `C(=N/Nc1nc(-c2ccccc2)cc(-c2ccccc2)n1)/c1cccnc1`?
MrgX1 antagonist: inactive; RGS4 pot: -7.1*; MrgX1 PAM: inactive; RGS4 inh: inactive; MrgX1 agonist: inactive

What do the screens show for `Cc1ccc(Nc2ccc(S(=O)(=O)N3CCOCC3)cc2[N+](=O)[O-])cc1C`?
MrgX1 antagonist: -9.2*; RGS4 pot: inactive; MrgX1 PAM: inactive; RGS4 inh: inactive; MrgX1 agonist: inactive

What do the screens show for `Cc1ccccc1NC(=O)C1CCCN(S(=O)(=O)c2cnc[nH]2)C1` (configuration not stated)?
MrgX1 antagonist: inactive; RGS4 pot: inactive; MrgX1 PAM: inactive; RGS4 inh: inactive; MrgX1 agonist: inactive

Results for COCCCN(C(=O)c1cc2c(s1)CCCCC2)c1c(N)n(Cc2ccccc2)c(=O)[nH]c1=O ?
MrgX1 antagonist: inactive; RGS4 pot: inactive; MrgX1 PAM: inactive; RGS4 inh: inactive; MrgX1 agonist: inactive

Results for CCC(=O)Nc1ccc(C(=O)CSc2nc(N)cc(N)n2)cc1 ?
MrgX1 antagonist: inactive; RGS4 pot: inactive; MrgX1 PAM: inactive; RGS4 inh: inactive; MrgX1 agonist: inactive

What do the screens show for `CN(Cc1ccccc1C#N)S(=O)(=O)c1cccs1`?
MrgX1 antagonist: inactive; RGS4 pot: inactive; MrgX1 PAM: inactive; RGS4 inh: inactive; MrgX1 agonist: inactive

Results for CCN(/N=C/C=C/c1ccccc1)c1cc(=O)n(C)c(=O)[nH]1 ?
MrgX1 antagonist: -5.6*; RGS4 pot: inactive; MrgX1 PAM: inactive; RGS4 inh: inactive; MrgX1 agonist: inactive

How did COc1ccc(CCNC(=O)Cn2nnc3ccccc3c2=O)cc1 do in these assays?
MrgX1 antagonist: inactive; RGS4 pot: inactive; MrgX1 PAM: inactive; RGS4 inh: inactive; MrgX1 agonist: inactive

How did CCNS(=O)(=O)c1ccc(CCC(=O)NCc2ccc3c(c2)OCO3)cc1 do in these assays?
MrgX1 antagonist: inactive; RGS4 pot: inactive; MrgX1 PAM: inactive; RGS4 inh: inactive; MrgX1 agonist: inactive

What do the screens show for `O=C(NCCCNC(=O)c1cc(Cl)ccc1Cl)c1ccco1`?
MrgX1 antagonist: inactive; RGS4 pot: inactive; MrgX1 PAM: inactive; RGS4 inh: inactive; MrgX1 agonist: inactive

What do the screens show for `CC(=O)NCCN=C(C)c1sc2ccccc2c1O`?
MrgX1 antagonist: inactive; RGS4 pot: inactive; MrgX1 PAM: inactive; RGS4 inh: inactive; MrgX1 agonist: inactive

How did COC(=O)C(Cc1ccccc1)NC(=O)CCc1c[nH]c2ccccc12 (configuration not stated) do in these assays?
MrgX1 antagonist: inactive; RGS4 pot: inactive; MrgX1 PAM: inactive; RGS4 inh: inactive; MrgX1 agonist: inactive

What do the screens show for `NC(=O)c1nsc(C(=O)N(Cc2cccnc2)C(C(=O)NCc2ccc(F)cc2)c2ccc(F)cc2)c1N` (configuration not stated)?
MrgX1 antagonist: inactive; RGS4 pot: inactive; MrgX1 PAM: inactive; RGS4 inh: inactive; MrgX1 agonist: inactive

How did Cc1ccc(NC(=O)C2CCN(S(C)(=O)=O)CC2)cc1Cl do in these assays?
MrgX1 antagonist: inactive; RGS4 pot: inactive; MrgX1 PAM: inactive; RGS4 inh: inactive; MrgX1 agonist: inactive

How did CCOCCCNC(=O)C(NC(=O)c1ccc(NC(C)=O)cc1)c1ccc(OC)cc1 (configuration not stated) do in these assays?
MrgX1 antagonist: inactive; RGS4 pot: inactive; MrgX1 PAM: inactive; RGS4 inh: inactive; MrgX1 agonist: inactive

Results for Cc1cc(CN2CCCC(C(=O)Nc3ccc(-c4nc5ccccc5[nH]4)cc3)C2)n[nH]1 (configuration not stated) ?
MrgX1 antagonist: inactive; RGS4 pot: inactive; MrgX1 PAM: inactive; RGS4 inh: inactive; MrgX1 agonist: inactive

What do the screens show for `Cc1ccc(S(=O)(=O)N2[C@@H](c3ccc(F)cc3)C(C(=O)O)=CC[C@H]2c2ccc3c(c2)OCO3)cc1`?
MrgX1 antagonist: inactive; MrgX1 PAM: 9.5*; MrgX1 agonist: inactive

What do the screens show for `CCN(CC)c1ccc(/C=N/N2C(C)CCCC2C)c(O)c1` (configuration not stated)?
MrgX1 antagonist: inactive; RGS4 pot: inactive; MrgX1 PAM: 7.7*; RGS4 inh: inactive; MrgX1 agonist: inactive

How did CCN1/C(=C/c2ccc3cc(C)ccc3[n+]2CC)Sc2ccc3sccc3c21 do in these assays?
MrgX1 antagonist: inactive; RGS4 pot: inactive; MrgX1 PAM: inactive; RGS4 inh: inactive; MrgX1 agonist: 39*

How did COc1ccc(N(CC(=O)NCc2ccccc2OC)S(=O)(=O)c2c(C)nn(C)c2C)cc1 do in these assays?
MrgX1 antagonist: -6.3*; RGS4 pot: inactive; MrgX1 PAM: inactive; RGS4 inh: inactive; MrgX1 agonist: inactive

How did CCOC(=O)C1=NN(C(=O)c2ccc(OC)cc2)C(O)(c2ccc(Cl)cc2)C1 (configuration not stated) do in these assays?
MrgX1 antagonist: inactive; RGS4 pot: inactive; MrgX1 PAM: inactive; RGS4 inh: inactive; MrgX1 agonist: 48*

How did N=C(N)c1ccc(OCCCCCOc2ccc(C(=N)N)cc2)cc1 do in these assays?
MrgX1 antagonist: inactive; RGS4 pot: inactive; MrgX1 PAM: inactive; RGS4 inh: inactive; MrgX1 agonist: 34*

What do the screens show for `Cc1[nH]c(=O)[nH]c(=S)c1C(=O)Nc1ccc(Cl)c(Cl)c1`?
MrgX1 antagonist: inactive; RGS4 pot: inactive; MrgX1 PAM: inactive; RGS4 inh: inactive; MrgX1 agonist: inactive

What do the screens show for `CC1=N/C(=C/c2ccc([N+](=O)[O-])cc2)C(=O)N1c1ccc(Cl)cc1Cl`?
MrgX1 antagonist: inactive; RGS4 pot: inactive; MrgX1 PAM: 15*; RGS4 inh: inactive; MrgX1 agonist: inactive

What do the screens show for `COc1ccccc1N(CC(=O)Nc1c(C)n(C)n(-c2ccccc2)c1=O)S(=O)(=O)c1ccc(C)cc1`?
MrgX1 antagonist: -5.5*; RGS4 pot: inactive; MrgX1 PAM: inactive; RGS4 inh: inactive; MrgX1 agonist: inactive

Results for Fc1ccccc1CN1CCCCCCC1 ?
MrgX1 antagonist: inactive; RGS4 pot: inactive; MrgX1 PAM: inactive; RGS4 inh: inactive; MrgX1 agonist: inactive

What do the screens show for `COc1cc(N2CCCC2)c(OC)cc1/C=C1/NC(=S)NC1=O`?
MrgX1 antagonist: -5.4*; RGS4 pot: inactive; MrgX1 PAM: inactive; RGS4 inh: inactive; MrgX1 agonist: inactive

How did O=C(CCl)N=c1sccn1Cc1ccccc1Cl do in these assays?
MrgX1 antagonist: inactive; RGS4 pot: -7.3*; MrgX1 PAM: inactive; RGS4 inh: inactive; MrgX1 agonist: inactive

What do the screens show for `Cc1c(C(=O)NCC(c2ccco2)N(C)C)oc2c(Cl)cccc12` (configuration not stated)?
MrgX1 antagonist: inactive; RGS4 pot: inactive; MrgX1 PAM: inactive; RGS4 inh: inactive; MrgX1 agonist: inactive
